Source: article PMC6350648 (Drug Design, Development and Therapy, 2019)
No end group written: not given here.

Tests used:
[1] = system: Staphylococcus aureus (NCTC10788); test: MIC/MBC broth-dilution assay; type: cell-based; conditions: S. aureus NCTC10788, MHB pH 7.4, 512 to 1 µM twofold, 1% DMSO
How it was run: (§1)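 Broth dilution was run in Mueller Hinton Broth, pH 7.4, with peptide at final 512 to 1 µM in twofold steps. Peptide stocks were in DMSO, giving final 1% (v/v) DMSO, also used alone as vehicle control. Controls were culture without peptide for growth and fresh MHB as blank. Positive controls were 5 mg/L vancomycin (S. aureus, MRSA, E. faecalis) and 5 mg/L amphotericin B (C. albicans). Five independent experiments were run.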

[2] = system: Escherichia coli (NCTC10418); test: MIC/MBC broth-dilution assay; type: cell-based; conditions: E. coli NCTC10418, MHB pH 7.4, 512 to 1 µM twofold, 1% DMSO
How it was run: as §1

[3] = system: Candida albicans (NCYC1467); test: MIC/MBC broth-dilution assay; type: cell-based; conditions: C. albicans NCYC1467, MHB pH 7.4, 512 to 1 µM twofold, 1% DMSO
How it was run: as §1

[4] = system: methicillin-resistant S. aureus (MRSA) (NCTC12493); test: MIC/MBC broth-dilution assay; type: cell-based, Staphylococcus aureus; conditions: MHB pH 7.4, 512 to 1 µM twofold, 1% DMSO
How it was run: as §1

[5] = system: Enterococcus faecalis (NCTC12697); test: MIC/MBC broth-dilution assay; type: cell-based; conditions: E. faecalis NCTC12697, MHB pH 7.4, 512 to 1 µM twofold, 1% DMSO
How it was run: as §1

horse erythrocytes = test: Hemolysis assay; type: cell-based; conditions: peptides in PBS, 512 to 1 µM, 1% Triton-X100 = 100%
How it was run: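 Horse erythrocytes were exposed to peptide in PBS at 512 to 1 µM. Erythrocytes in PBS defined 0% hemolysis and 1% (v/v) Triton X-100 defined 100%. HC50 (µM) was the concentration giving half-maximal hemolysis. Values are the mean with standard error from five independent experiments.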

MDA-MB-435S cells = test: MTT assay; type: cell-based, human; conditions: MB435s (MDA-MB-435S); peptides in serum-free medium
How it was run: (§2)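 For MTT viability, MDA-MB-435S, U251MG, HCT116 and MCF-7 were grown in DMEM, and NCI-H157 and PC-3 in RPMI 1640. All media had 10% FBS and 1% penicillin–streptomycin. Peptides were diluted in serum-free medium. Untreated cells defined 100% viability, and LD50 was the median lethal dose. Values are the mean with standard error from five independent experiments.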

NCI-H157 cells = test: MTT assay; type: cell-based, human; conditions: peptides in serum-free medium
How it was run: as §2

PC-3 cells = test: MTT assay; type: cell-based, human; conditions: peptides in serum-free medium
How it was run: as §2

U251MG cells = test: MTT assay; type: cell-based, human; conditions: peptides in serum-free medium
How it was run: as §2

HCT116 cells = test: MTT assay; type: cell-based, human; conditions: peptides in serum-free medium
How it was run: as §2

MCF-7 cells [6] = test: MTT assay; type: cell-based, human; conditions: peptides in serum-free medium
How it was run: as §2

MCF-7 cells [7] = type: cell-based, human; conditions: MCF-7, 10 µM peptide; 100% = 1% TritonX-100; five replicates
[8] = system: selected human cancer cell lines; test: MTT assay, all cancer cell lines examined; type: cell-based; conditions: all six cancer cell lines
How it was run: as §2

Row | Substance | MBC [1] | MIC [1] | MBC [2] | MIC [2] | MBC [3] | MIC [3] | MBC [4] | MIC [4] | MBC [5] | MIC [5] | HC50 of hemolysis on erythrocytes (horse erythrocytes) | LD50 of MTT assays (MDA-MB-435S cells) | LD50 of MTT assays (NCI-H157 cells) | LD50 of MTT assays (PC-3 cells) | LD50 of MTT assays (U251MG cells) | LD50 of MTT assays (HCT116 cells) | LD50 of MTT assays (MCF-7 cells [6]) | LDH release (MCF-7 cells [7]) | LD50 (MTT) for all the cell lines examined [8]
1 | FLSLIPAAISAVSALANHF-NH2 [PSPHa, Phylloseptin-PHa] | 16 µM | 8 µM | > 512 µM | > 512 µM | 32 µM | 32 µM | 128 µM | 64 µM | > 512 µM | > 512 µM | 52.17 µM | 28.48 µM | 37.61 µM | 37.96 µM | 34.67 µM | 36.64 µM | 24.05 µM | not as potent as PSPHa2–5 | 
2 | FLSLIPKAISAISALANHF-NH2 [PSPHa2] | 4 µM | 4 µM | 128 µM | 64 µM | 16 µM | 8 µM | 32 µM | 16 µM | 64 µM | 64 µM | 34.86 µM | 19.56 µM | 35.34 µM | 35.11 µM | 36.46 µM | 37.4 µM | 26.49 µM |  | 
3 | FLSLIPKAISAISALINHF-NH2 [PSPHa3] | 2 µM | 2 µM | > 512 µM | > 512 µM | 4 µM | 4 µM | 32 µM | 32 µM | 32 µM | 32 µM | 9.266 µM | 3.994 µM | 2.865 µM | 9.164 µM | 10.85 µM | 11.71 µM | 10.48 µM |  | 
4 | FLSLIPKAISAVSALANHF-NH2 [PSPHa1] | 8 µM | 8 µM | 128 µM | 128 µM | 32 µM | 16 µM | 32 µM | 16 µM | 32 µM | 32 µM | 197.7 µM | 32.41 µM | 41.73 µM | 32.89 µM | 33.65 µM | 35.16 µM | 45.69 µM | lowest degree of LDH release | 
5 | FLSLIPKIISAISALIKHF-NH2 [PSPHa5] | 2 µM | 2 µM | > 512 µM | > 512 µM | 128 µM | 32 µM | 128 µM | 64 µM | 32 µM | 16 µM | 1.074 µM | 3.553 µM | 3.614 µM | 4.256 µM | 4.059 µM | 4.421 µM | 3.753 µM |  | < 5 µM
6 | FLSLIPKIISAISALINHF-NH2 [PSPHa4] | 2 µM | 2 µM | > 512 µM | > 512 µM | 128 µM | 32 µM | 256 µM | 128 µM | 64 µM | 32 µM | 2.766 µM | 4.802 µM | 2.265 µM | 9.35 µM | 9.547 µM | 6.779 µM | 15.01 µM |  | 
